Source: article PMC3561458 (Investigational new drugs, 2011)

What was measured:
patients [1] = settings: cited from earlier work
patients [2] = settings: cited from earlier work; remark: listed apart in the source
CDK1 = settings: cited from earlier work
CDK2 = settings: cited from earlier work
CDK4 = settings: cited from earlier work
CDK7 = settings: cited from earlier work
patients [3] = settings: intravenous; cited from earlier work
Plasma pharmacokinetics = type: in vivo, human; settings: across doses
Method in brief: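 The test compound is given orally once daily for 7 days in 2-week cycles (S1). Plasma is sampled in cycle 1 on days 1, 2, 4, 7, 8 and 9, and in cycle 2 on days 1, 4 and 7. Cycle 1 day 1 is sampled from 30 min to 24 h after dosing and day 7 from 30 min to 96 h. Parent and metabolite are measured by validated LC-MS-MS, with calibration ranges of 0.00109–1.09 and 0.00105–1.05 μM respectively.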

Urinary excretion = type: in vivo, human; settings: patients at the RP2D in S1
Method in brief: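 Urine is collected only from S1 patients dosed at the recommended phase II dose, with once-daily oral dosing for 7 days in 2-week cycles. Parent compound and metabolite in urine are measured by validated LC-MS-MS, with calibration ranges of 0.217–109 μM for the parent and 0.210–105 μM for the metabolite.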

Cc1ncc(-c2ccnc(Nc3ccc(S(C)(=O)=O)cc3)n2)n1C(C)C [AZD438]
toxicities (patients [1]): myelotoxicity, GI toxicity, fatigue, skin rash and electrolytes inbalance, with no neurological toxicity

C[C@]12O[C@H](C[C@]1(O)CO)n1c3ccccc3c3c4c(c5c6ccccc6n2c5c31)CNC4=O [CEP-701]
most frequently reported side effects (patients [2]): predominantly GI-related (nausea, diarrhea, anorexia, constipation, and vomiting), and asthenia | patients with stable disease for at least six months (patients [2]): three | patients with stable disease for more than three months (patients [2]): Seven of 30

CCc1cnn2c(NCc3ccc[n+]([O-])c3)cc(N3CCCC[C@H]3CCO)nc12 [dinaciclib]
toxicities (patients [1]): myelotoxicity, GI toxicity, fatigue, skin rash and electrolytes inbalance, with no neurological toxicity

CN1CC[C@H](c2c(O)cc(O)c3c(=O)cc(-c4ccccc4Cl)oc23)[C@H](O)C1 [flavopiridol, reference compound]
inhibition of CDK1 (CDK1): demonstrated inhibition | inhibition of CDK2 (CDK2): demonstrated inhibition | inhibition of CDK4 (CDK4): demonstrated inhibition | inhibition of CDK7 (CDK7): demonstrated inhibition | clinical activity (patients [3]): showed activity in some patients with non-Hodgkin’s lymphoma, renal, prostate, colon, and gastric carcinomas | main side effects (patients [3]): secretory diarrhea, a proinflammatory syndrome associated with hypotension, and hyperglycemia

Nc1nc2cccc(-c3ccc(CN4CCS(=O)(=O)CC4)cc3)n2n1 [metabolite]
AUC0-24 of the metabolite relative to parent compound (Plasma pharmacokinetics): approximately 30% | Cmax of the metabolite relative to parent compound (Plasma pharmacokinetics): approximately 30% | amount excreted in urine (Urinary excretion): 13 % of dose

CC[C@H](CO)Nc1nc(NCc2ccccc2)c2ncn(C(C)C)c2n1 [seliciclib]
toxicities (patients [1]): myelotoxicity, GI toxicity, fatigue, skin rash and electrolytes inbalance, with no neurological toxicity
